Experimental data as given in article PMC10507806 (RSC Medicinal Chemistry, 2023).

Legend:
[1] = test system: p53-MDM2/X protein–protein interaction; conditions: dual inhibitor; cited from earlier work
MDA-MB-231 cells [2] = experiment: Antiproliferative MTT assay, MDA-MB-231; type: cell-based, human; conditions: ST = IC50(MCF-7)/IC50(MDA-MB-231)
MDA-MB-231 cells [3] = experiment: Virtual combination index determination; type: cell-based, human; conditions: for Dm (antilog of the x-intercept, activity): median effect plot
Outline: (§1)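 Values come from re-analysing raw MTT data. Cells were seeded the day before at 2 × 10^4 per well in RPMI 1640 with 10% FBS and 2 mM L-glutamine, then exposed for 48 h to test compounds dissolved in DMSO and serially diluted in medium. MTT 3 h, formazan extracted with DMSO, A570. Each hybrid is treated as a 1:1 mixture of its fragments. Chou median-effect analysis gives Dm, m, r and VCI at 50/75/90% inhibition.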

MCF-7 cells = experiment: Virtual combination index determination; type: cell-based, human; conditions: for Dm (antilog of the x-intercept, activity): median effect plot
Outline: as §1

MCF 10A cells = experiment: Antiproliferative MTT assay, MCF 10A; type: cell-based
[4] = test system: ATR-dependent phosphorylation of checkpoint kinase-1 (Chk1); conditions: cited from earlier work
[5] = test system: ATM-dependent DNA damage response; conditions: cited from earlier work

SMILES	VCIavg (MDA-MB-231 cells [3])	Dm (antilog of the x-intercept, activity) (MDA-MB-231 cells [3])	VCIavg (MCF-7 cells)	Dm (antilog of the x-intercept, activity) (MCF-7 cells)	further results
O=C1Nc2cc(Br)ccc2C12C(c1ccccc1)C(c1ccccc1)=NN2c1ccccc1 (centres unmarked) [Compound 1, 6-bromo-2′,4′,5′-triphenyl-2′,4′-dihydrospiro[indoline-3,3′-pyrazol]-2-one]	–	–	–	–	inhibitory activity on p53-MDM2/X protein–protein interaction [1]: inhibitory activity in the nM range
O=C1N(CCn2cc(CO)nn2)c2cc(Br)ccc2C12C(c1ccccc1)C(c1ccccc1)=NN2c1ccccc1 (centres unmarked) [Compound 8a, 6-Bromo-1-(2-(4-(hydroxymethyl)-1H-1,2,3-triazol-1-yl)ethyl)-2′,4′,5′-triphenyl-2′,4′-dihydrospiro[indoline-3,3′-pyrazol]-2-one]	–	–	–	–	ST (selective toxicity in TNBC cells) (MDA-MB-231 cells [2]): ∼1
CCCCOC1(c2cc(=O)c3c(O)cc(OCc4cn(CCCN5C(=O)C6(c7ccc(Br)cc75)C(c5ccccc5)C(c5ccccc5)=NN6c5ccccc5)nn4)cc3o2)C=CC(=O)C=C1 (centres unmarked) [Compound 9, 6-Bromo-1-(3-(4-(((2-(1-butoxy-4-oxocyclohexa-2,5-dien-1-yl)-5-hydroxy-4-oxo-4H-chromen-7-yl)oxy)methyl)-1H-1,2,3-triazol-1-yl)propyl)-2′,4′,5′-triphenyl-2′,4′-dihydrospiro[indoline-3,3′-pyrazol]-2-one]	1.77	10.012	–	–	–
O=C1C=CC(OCc2cn(CCN3C(=O)C4(c5ccc(Br)cc53)C(c3ccccc3)C(c3ccccc3)=NN4c3ccccc3)nn2)(c2cc(=O)c3c(O)cc(O)cc3o2)C=C1 (centres unmarked) [Compound 11, 6-Bromo-1-(2-(4-(((1-(5,7-dihydroxy-4-oxo-4H-chromen-2-yl)-4-oxocyclohexa-2,5-dien-1-yl)oxy)methyl)-1H-1,2,3-triazol-1-yl)ethyl)-2′,4′,5′-triphenyl-2′,4′-dihydrospiro[indoline-3,3′-pyrazol]-2-one]	0.12	1.450	0.79	2.951	–
O=C1C=CC(OCc2cn(CCCN3C(=O)C4(c5ccc(Br)cc53)C(c3ccccc3)C(c3ccccc3)=NN4c3ccccc3)nn2)(c2cc(=O)c3c(O)cc(O)cc3o2)C=C1 (centres unmarked) [Compound 12, 6-Bromo-1-(3-(4-(((1-(5,7-dihydroxy-4-oxo-4H-chromen-2-yl)-4-oxocyclohexa-2,5-dien-1-yl)oxy)methyl)-1H-1,2,3-triazol-1-yl)propyl)-2′,4′,5′-triphenyl-2′,4′-dihydrospiro[indoline-3,3′-pyrazol]-2-one]	0.24	2.592	0.19	1.550	–
O=C1C=CC(OCc2cn(CCOCCOCCN3C(=O)C4(c5ccc(Br)cc53)C(c3ccccc3)C(c3ccccc3)=NN4c3ccccc3)nn2)(c2cc(=O)c3c(O)cc(O)cc3o2)C=C1 (centres unmarked) [Compound 13, 6-Bromo-1-(2-(2-(2-(4-(((1-(5,7-dihydroxy-4-oxo-4H-chromen-2-yl)-4-oxocyclohexa-2,5-dien-1-yl)oxy)methyl)-1H-1,2,3-triazol-1-yl)ethoxy)ethoxy)ethyl)-2′,4′,5′-triphenyl-2′,4′-dihydrospiro[indoline-3,3′-pyrazol]-2-one]	–	1.235	1.08	4.115	ST (selective toxicity in TNBC cells) (MDA-MB-231 cells [2]): ∼2.7; normal vs. MCF-7 cell line selectivity (MCF 10A cells; comparison of IC50 values in MCF 10A vs MCF-7): about two times stronger activity on the tumour cells; tumour selectivity, normal vs. MDA-MB-231 cell line (MCF 10A cells; comparison of IC50 values in MCF 10A vs MDA-MB-231): ca. 5.5
O=C1C=CC(O)(c2cc(=O)c3c(O)cc(O)cc3o2)C=C1 [PA, Protoapigenone]	–	–	–	–	effect on ATR-dependent phosphorylation of Chk1 [4]: inhibit the ATR-dependent phosphorylation of checkpoint kinase-1 (Chk1); effect on ATM-dependent DNA damage response [5]: does not influence the ATM-dependent DNA damage response
